EC50, Activity and inhibition data for four compounds are collected here from ChEMBL document CHEMBL3045423, “Cynodontin: a fungal metabolite with antifungal properties” (J Agric Food Chem, 2003).

One data set deals with Sclerotinia sclerotiorum. In words: Antifungal activity against Sclerotinia sclerotiorum assessed as mycelial growth inhibition after 4 to 8 days. The note with it: read-out: ED50 (the source's name). Format: functional. The procedure, abridged: (§1)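 Test substance added in acetone (solvent at most 0.8% in treated and control plates) to sterilized potato dextrose agar. Plates inoculated with 0.5 cm mycelial blocks and incubated in the dark at 25 °C for 4-8 days depending on species. Linear growth inhibition estimated from colony diameter.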

For data set [1], the system named is Botrytis cinerea. In words: Antifungal activity against Botryotinia fuckeliana assessed as mycelial growth inhibition after 4 to 8 days. Format: functional. The following applies: read-out: ED50 (the source's name). The method in brief: as §1
The subject of another data set is Capsicum annuum. Description: Phytotoxicity in Capsicum annuum (pepper) assessed as seed germination at 250 mg/mL applied as seed dressings after 8 to 14 days (reference value: 84.7 +/- 4.6%). Format: organism-based. The following applies: in vivo.
For the next data set, the system named is Sclerotinia minor. Description: Antifungal activity against Sclerotinia minor assessed as mycelial growth inhibition after 4 to 8 days. Format: functional. The following applies: read-out: ED50 (the source's name). The procedure, abridged: as §1
Another data set deals with Solanum melongena. Description: Phytotoxicity in Solanum melongena (eggplant) assessed as seed germination at 250 mg/mL applied as seed dressings after 8 to 14 days (reference value: 84.7 +/- 2.3%). Format: organism-based. The following applies: in vivo.
In data set [2] the test system is Brassica oleracea. In words: Phytotoxicity in Brassica oleracea (cabbage) assessed as seed germination at 250 mg/mL applied as seed dressings after 8 to 14 days (reference value: 90 +/- 5.3%). Format: organism-based. The following applies: in vivo.
For data set [3], the system named is Brassica oleracea. In words: Phytotoxicity in Brassica oleracea (broccoli) assessed as seed germination at 250 mg/mL applied as seed dressings after 8 to 14 days (reference value: […] +/- 4.2%). The note with it: in vivo. Format: organism-based.
Data set [4] has as its system Botrytis cinerea. In words: Antifungal activity against Botryotinia fuckeliana assessed as inhibition of conidia germination at 1 to 10 ug/mL after 5 hr by light adverse phase microscopic analysis. Format: functional, organism-based. The procedure, abridged:
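B. cinerea conidia (10^6/mL in water) applied as 0.2 mL droplets onto water-agar (agar plus deionized water) with or without test substance added in acetone. Incubated 5 h in the dark at 25 °C. Percent germination scored from 200 conidia per dish under light microscopy.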

For a further data set, the system named is Lactuca sativa. In words: Phytotoxicity in Lactuca sativa (lettuce) assessed as seed germination at 250 mg/mL applied as seed dressings after 8 to 14 days (reference value: 90 +/- 5.3%). Format: organism-based. The note with it: in vivo.
The subject of a further data set is Verticillium dahliae. Description: Antifungal activity against Verticillium dahliae assessed as mycelial growth inhibition after 4 to 8 days. Format: functional. The following applies: read-out: ED50 (the source's name). The procedure, abridged:
as §1

The next data set relates to Cucumis melo. In words: Phytotoxicity in Cucumis melo (muskmelon) assessed as seed germination at 250 mg/mL applied as seed dressings after 8 to 14 days (reference value: 90 +/- 2%). The following applies: in vivo. Format: organism-based.
Another data set has as its system Cucumis sativus. Description: Phytotoxicity in Cucumis sativus (cucumber) assessed as seed germination at 250 mg/mL applied as seed dressings after 8 to 14 days (reference value: […] +/- 1.2%). Format: organism-based. The following applies: in vivo.
In data set [5] the test system is Brassica oleracea var. botrytis (cauliflower). Description: Phytotoxicity in Brassica oleracea var. botrytis assessed as seed germination at 250 mg/mL applied as seed dressings after 8 to 14 days (reference value: 97.3 +/- 1.2%). The following applies: in vivo.
The subject of another data set is Solanum lycopersicum. In words: Phytotoxicity in Solanum lycopersicum (tomato) assessed as seed germination at 250 mg/mL applied as seed dressings after 8 to 14 days (reference value: 94 +/- 2%). Format: organism-based. The note with it: in vivo.

In brackets after ≈: the same amount, converted by molar mass. Activity calls are given as the source filed them. The calls are words filed in the database; no cut-off is given here.

On to `O=C1c2ccccc2C(=O)c2ccccc21` [ANTHRAQUINONE], for which the EC50 in the data set with Sclerotinia sclerotiorum, in the data set on Botrytis cinerea [1], with Sclerotinia minor and in the data set on Verticillium dahliae was over 100 µg/mL in each case. The Activity in the data set with Capsicum annuum is 85.3%; in the data set with Solanum melongena it was 82.7%; in the data set with Brassica oleracea [2], 88%; with Brassica oleracea [3], 87.3%; in the data set on Lactuca sativa, 88%. In addition, the inhibition result with Botrytis cinerea [4] was “inactive”.

Consider `Cc1cc(O)c2c(c1)C(=O)c1cccc(O)c1C2=O` [CHRYSOPHANOL], for which the EC50 in the data set with Sclerotinia sclerotiorum is over 100 µg/mL; in the data set on Botrytis cinerea [1] it was over 100 µg/mL; with Sclerotinia minor, 74.1 µg/mL (≈ 292 µM); with Verticillium dahliae, over 100 µg/mL. Moreover, the inhibition result in the data set on Botrytis cinerea [4] was “inactive”.

Regarding `Cc1cc(O)c2c(c1O)C(=O)c1c(O)ccc(O)c1C2=O` [Cynodontin], the Activity in the data set on Cucumis melo came to 90.7%; in the data set on Capsicum annuum, 84.7%; in the data set with Cucumis sativus, 94%; in the data set on Solanum melongena it was 82.7%; with Brassica oleracea [2] it was 89.3%; in the data set with Brassica oleracea [3], 88%. The Activity in [5] is 96.7%; in the data set with Solanum lycopersicum, 95.3%; in the data set with Lactuca sativa, 96.7%. Besides, the EC50 amounted to 5.52 µg/mL (≈ 19.3 µM) with Sclerotinia sclerotiorum, 5.25 µg/mL (≈ 18.3 µM) with Botrytis cinerea [1], 4.31 µg/mL (≈ 15.1 µM) with Sclerotinia minor and 11.5 µg/mL (≈ 40.3 µM) with Verticillium dahliae. The inhibition entry in the data set on Botrytis cinerea [4] was “inactive”.

As to `Cc1cc(O)c2c(c1)C(=O)c1cc(O)cc(O)c1C2=O` [EMODIN], the EC50 was 66.5 µg/mL (≈ 246 µM) with Sclerotinia sclerotiorum, 41.2 µg/mL (≈ 153 µM) in the data set on Botrytis cinerea [1], 38.9 µg/mL (≈ 144 µM) with Sclerotinia minor and over 100 µg/mL with Verticillium dahliae. Further, the inhibition entry with Botrytis cinerea [4] was “inactive”.
